Measured values collected from several papers.
Lines come from different studies, so protocols differ.
Sample: plasma

CO[C@H]1CC[C@H](N2C(=O)CNc3ncc(-c4ccc(C(C)(C)O)nc4)nc32)CC1  AUC(0-t) (human; oral; 15 mg; multiple doses, patients): 383 ng·h/mL
CO[C@@H]1[C@H](OC(=O)N2CC(CCN3CCOCC3)C2)CC[C@]2(CO2)[C@H]1[C@@]1(C)O[C@@H]1CC=C(C)C  AUC(0-t) (human; subcutaneous; 4.8 mg; single dose, healthy volunteers): 21.6 ng·h/mL
Cn1cc(-c2ccc(S(=O)(=O)[C@@H]3C[C@@H](C(=O)NC4(C#N)CC4)N(C(=O)C4(C(F)(F)F)CC4)C3)c(C(F)(F)F)c2)cn1  AUC(0-inf) (human; oral; 300 mg; single dose, fasted, healthy volunteers): 21000 ng·h/mL
Cc1ccc(C(=O)N(CCCN)[C@@H](c2oc3cc(Cl)ccc3c(=O)c2Cc2ccccc2)C(C)C)cc1  AUC (human; intravenous; 5 mg/m²; single dose, patients, infusion): 8960 ng·h/mL
CCc1nc2c(C)cc(N3CCN(CC(=O)N4CC(O)C4)CC3)cn2c1N(C)c1nc(-c2ccc(F)cc2)c(C#N)s1  AUC(0-inf) (human; oral; 20 mg; single dose, fed, healthy volunteers): 500 ng·h/mL
COc1cc(C(=O)NC2CCN(C)CC2)c(F)cc1Nc1ncc(C(F)(F)F)c(Oc2cccc3c2C(=O)N(C)C3)n1  AUC (human; oral; 300 mg; multiple doses, once daily, steady state, patients): 79.6 µM·h
CC(C)(O)c1ccccc1-c1ccc2[nH]c(/C=C/c3ccc(C(F)(F)F)cc3)nc2c1  AUC(0-t) (male human; oral; 30 mg; single dose, fasted, healthy volunteers): 5160 ng·h/mL
COc1ccc([C@@H]2CN(C(=O)[C@@H](O)CO)C[C@@]2(C)[C@@H](C)O)cc1OC1CN(c2ccc(C)cn2)C1  AUC(0-t) (human; oral; 40 mg; single dose, healthy volunteers): 7650 ng·h/mL
Cn1c(=O)oc2ccc(-c3ccc(C[C@@H](C#N)NC(=O)[C@@H]4CNCCCO4)cc3)cc21  AUC (male human; oral; 15 mg; single dose, healthy volunteers): 4.17 µM·h
CS(=O)(=O)CCC#N  AUC (human; oral; 100 mg; multiple doses, once daily): 70300 ng·h/mL
CC(C)n1cc(C#N)c2cc(-n3cc(C(=O)O)cn3)ccc21  AUC(0-t) (human; oral; 200 mg; single dose, fasted, healthy volunteers): 43900 ng·h/mL
COCCOc1cnc2ccn([C@H](C)c3nnc4c(F)cc(-c5cnn(C)c5)cn34)c(=O)c2c1  AUC(0-t) (human; oral; 400 mg; multiple doses, once daily, patients): 49600 ng·h/mL
